Our source for the caspase activation and AC10 values is PubChem BioAssay AID504365 (Broad Institute, 2011).

Activity calls are given as the source filed them.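 How the source made its calls: active means fitted curve reaches 10% of the positive control caspase activation at or below the top valid tested dose; inactive means signal shifts the opposite way, plus the rest.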

Tested on in one assay: not listed separately
As to the kind of experiment: caspase-3/7 activation in Mel501 cells, dose response, orthogonal assay for A1 inhibitor project, cell-based, luminescence, dry powder, set 2 (AID 504365). Particulars: Mel501 cells, caspase-3/7 Glo luminescence, 6 h; at 16 µM (top of the series). The method in brief:
(§1)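 Material – Mel501 human cell line, caspase-3/7 luminescence assay · Input – 2500 Mel501 cells per well · Compound dosing – pin-transferred compound · Technique – luminescence from diluted Caspase-Glo 3/7 DEVD-luciferin reagent · Schedule – 6 h compound at 37 °C, 1 h reagent at RT · Buffer or medium – RPMI-1640, 10% FBS, TSA · Read-out basis – caspase activation from luminescence increase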
As for `CC1(C)CCC(c2ccc(Cl)cc2)=C(CN2CCN(c3ccc(C(=O)NS(=O)(=O)c4ccc(N[C@H](CCN5CCOCC5)CSc5ccccc5)c(S(=O)(=O)C(F)(F)F)c4)cc3)CC2)C1`, the caspase activation is 0.95% (inactive).

The same assay, now with this note: Mel501 cells, caspase-3/7 Glo luminescence, 6 h; at 35 µM (top of the series).
Regarding `COc1c([N+](=O)[O-])c(=O)n(C)c2ccccc12`, the caspase activation is -0.501% (inactive).

With `COc1ccc(CCNc2nc(N3CCOCC3)nc(N3CCOCC3)n2)cc1OC`, the caspase activation is 0.627% (inactive).

Consider `Cc1ccc(Sc2c([N+](=O)[O-])c(=O)n(C)c3ccccc23)cc1`, for which the caspase activation was -1.78% (inactive).

Consider `Cc1ccc(Sc2c([N+](=O)[O-])c(=O)n(Cc3ccccc3)c3ccccc23)cc1`, for which the caspase activation was -2.41% (inactive).

As to `O=C(COc1ccc(Cl)cc1Cl)NNc1nc(N2CCOCC2)nc(N2CCOCC2)n1`, the caspase activation was -1.89% (inactive). On to `COc1nc2ccccc2c(Cl)c1[N+](=O)[O-]`, for which the caspase activation was -1.96% (inactive). As to `COc1nc2ccccc2c(Sc2ccc(C)cc2)c1[N+](=O)[O-]`, the caspase activation was -2.73% (inactive). On the same count and under the same terms, under `COc1ccc(N2CCN(c3nc(NCCc4ccc(OC)c(OC)c4)nc(N4CCOCC4)n3)CC2)cc1` stands -1.94% (inactive). Turning to `COCCn1c(=O)c(Sc2ccc(C)cc2)c(Sc2ccc(C)cc2)c2ccccc21`, the caspase activation was -1.29% (inactive). For the compound `CCn1c(=O)c(Sc2ccc(C)cc2)c(Sc2ccc(C)cc2)c2ccccc21`, the caspase activation is -1.83% (inactive). In the case of `C/C(=N\Nc1nc(N2CCCCC2)nc(N2CCCCC2)n1)c1ccc(F)cc1`, the caspase activation was -1.18% (inactive). The same measure, in the same setting: under `Cc1ccc(S(=O)(=O)c2c([N+](=O)[O-])c(=O)n(C)c3ccccc23)cc1` stands -0.501% (inactive); under `Cn1c(=O)c([N+](=O)[O-])c(S(C)(=O)=O)c2ccccc21`, -1.8% (inactive); under `Cc1ccc(Sc2c(Sc3ccc(C)cc3)c3ccccc3n(Cc3ccccc3)c2=O)cc1`, -1.23% (inactive). Still for that read-out and setting: next, `CCn1c(=O)c([N+](=O)[O-])c(Sc2ccc(C)cc2)c2ccccc21`: -0.736% (inactive); `Cn1c(=O)c(Sc2ccccn2)c(Sc2ccccn2)c2ccccc21`: -2.24% (inactive). As for `COCCn1c(=O)c([N+](=O)[O-])c(Cl)c2ccccc21`, the caspase activation is 6.5% (inactive). For the compound `COCCn1c(=O)c([N+](=O)[O-])c(Sc2ccc(C)cc2)c2ccccc21`, the caspase activation is -1.69% (inactive). As for `COc1ccc(CCNc2nc(N3CCCC3)nc(N3CCCC3)n2)cc1OC`, the caspase activation was 0.012% (inactive). Turning to `Cn1c(=O)c([N+](=O)[O-])c(Sc2ccccn2)c2ccccc21`, the caspase activation is -1.77% (inactive).

`CCn1c(=O)c([N+](=O)[O-])c(Cl)c2ccccc21`: the caspase activation was 2.55% (inactive). With `O=c1[nH]c2ccccc2c(O)c1[N+](=O)[O-]`, the caspase activation was -2.05% (inactive). With `Cc1ccc(Sc2c(Sc3ccc(C)cc3)c3ccccc3n(C)c2=O)cc1`, the caspase activation is -1.69% (inactive).

A further assay has as its system Mel501 cells, caspase-3/7 Glo luminescence, 6 h. The assay is described as above.
Conditions: not given
The method in brief:
as §1
As for `O=c1[nH]c2ccccc2c(Cl)c1[N+](=O)[O-]`, the AC10 is > 35 µM (inactive).

As for `Cn1c(=O)c([N+](=O)[O-])c(Cl)c2ccccc21`, the AC10 was > 35 µM (inactive). As to `O=c1c([N+](=O)[O-])c(Cl)c2ccccc2n1Cc1ccccc1`, the AC10 is 30.2 µM.
